The values below come from paper PMC6981055 (Biochemical pharmacology, 2019).

Structures are written as SMILES. In brackets after ≈: the same amount, converted by molar mass. Entries after “also recorded” stand apart in the source; their conditions may differ.

One data set concerns CEM tumor xenografts. The experiment in a line: Growth inhibition of CEM tumor xenografts, DI-87 with thymidine, PK-PD model. The data set is classed as in vivo. The note with it: for Tumor growth, single agent: agent given alone. The method, boiled down: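 NSG mice (8–12 weeks) carried subcutaneous CEM xenografts (2 × 10^6 cells, PBS/matrigel 50/50). Dosing began at 50 mm3: oral gavage QD or BID for 16–18 days (PEG-200:Transcutol:Labrasol:Tween-80, 5:3:1:1), plus thymidine 2 g/kg i.p. BID in saline. Controls: thymidine alone, compound plus saline, vehicle plus saline. Tumor size tracked (n=5). An Emax indirect-response PD model was linked to population PK tumor concentrations.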

For the next data set, the target named is dCK (Homo sapiens, UniProt P27707). Briefly: dCK activity in CEM tumors by [18F]CFA MicroPET/CT, PK-PD model. The data set is classed as in vivo, NSG mice. An outline of the steps:
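Male NSG mice bearing subcutaneous CEM tumors (250 mm3) received a single oral dose (5, 10 or 25 mg/kg) in lipid/surfactant vehicle, one time point per mouse (N=4 per time point). Mice were anesthetized and given 740 kBq [18F]CFA i.v. 3 h before imaging. MicroPET/CT acquisition ran 10 min with MAP reconstruction, co-registered CT and manual 3D tumor regions of interest. Modelled tumor concentrations were linked to the effect compartment; linear, Emax and sigmoid Emax fits were compared.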

Data set [1] is classed as in vivo, NSG mice. The method, boiled down: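 Female NSG mice with subcutaneous CEM xenografts (from 50 mm3) given oral gavage at 10, 25 or 50 mg/kg in PEG-200:Transcutol:Labrasol:Tween-80 (5:3:1:1). One terminal plasma and tumor sample per mouse at 1, 3, 6, 9 and 24 h (n=5 per time point). Methanol extraction with internal standard, LC-MS/MS-MRM. Population model with gut depot, plasma and tumor compartments (ADVAN6, TRANS1), exponential inter-subject error and actual tumor volumes.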

Data set [2] addresses bovine serum albumin (BSA) (Bos taurus, UniProt P02769). Briefly: Protein binding assessed by IC50 of dCK inhibitor in presence of BSA. It counts as in vitro ADME. To be noted: 25 and 50 mg/mL BSA. The method, boiled down: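 IC50 was compared between the two BSA levels, with duplicate determinations (n=2) reported as mean±SD.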
The next data set concerns CEM cells. Briefly: Cell proliferation assay: rescue of CEM cells from gemcitabine. The data set is classed as cell-based, human. The note with it: CEM cells treated with gemcitabine with and without DI-87. An outline of the steps: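 CEM cells plated at 1×10^3 cells/well, exposed to increasing gemcitabine concentrations (up to 10 μM) with or without 1 μM test compound for 72 hr. Viability read by CellTiter-Glo luminescence after 5 min at room temperature.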

[3] abbreviates: sigmoid Emax indirect response model.
The mark [4] stands for this setting: oral 10, 25, 50 mg/kg, plasma-tumor population PK model.
[5] abbreviates: plasma-tumor population PK model.

bovine serum albumin (BSA), sequence (P02769 25-607): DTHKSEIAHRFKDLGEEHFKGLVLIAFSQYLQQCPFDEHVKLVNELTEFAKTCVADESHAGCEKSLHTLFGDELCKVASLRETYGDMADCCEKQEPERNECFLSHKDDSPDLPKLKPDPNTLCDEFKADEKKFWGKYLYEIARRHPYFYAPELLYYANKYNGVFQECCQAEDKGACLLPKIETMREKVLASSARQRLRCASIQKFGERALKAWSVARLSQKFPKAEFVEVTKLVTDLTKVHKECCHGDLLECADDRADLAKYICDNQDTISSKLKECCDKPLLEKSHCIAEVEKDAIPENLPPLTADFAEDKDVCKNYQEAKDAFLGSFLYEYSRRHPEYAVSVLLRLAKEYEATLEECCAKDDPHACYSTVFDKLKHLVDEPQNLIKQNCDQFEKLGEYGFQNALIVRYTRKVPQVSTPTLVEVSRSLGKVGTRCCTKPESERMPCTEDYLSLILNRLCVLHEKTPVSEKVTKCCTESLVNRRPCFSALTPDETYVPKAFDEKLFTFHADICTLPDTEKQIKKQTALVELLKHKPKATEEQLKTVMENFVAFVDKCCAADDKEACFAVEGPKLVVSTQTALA
dCK, sequence (P27707 whole entry): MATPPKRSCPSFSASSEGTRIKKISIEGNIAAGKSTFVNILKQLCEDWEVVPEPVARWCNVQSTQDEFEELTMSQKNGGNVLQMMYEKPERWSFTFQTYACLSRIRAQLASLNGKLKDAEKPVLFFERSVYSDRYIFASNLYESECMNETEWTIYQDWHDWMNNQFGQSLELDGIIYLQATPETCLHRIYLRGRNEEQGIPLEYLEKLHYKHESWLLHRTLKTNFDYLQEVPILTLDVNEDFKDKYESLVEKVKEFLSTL

Take `Cc1cn([C@H]2C[C@H](O)[C@@H](CO)O2)c(=O)[nH]c1=O` [thymidine, reference compound]: the “Tumor growth, single agent” value in the data set on CEM tumor xenografts (data not shown) was “tumor growth curves similar to the control”.

As a reminder, the EC50 is the concentration needed to bring the measured effect to its halfway point. One may read the half-life as the time needed for the level to fall by half in the phase considered. High values mean slow loss, low ones fast loss. With `COc1ccc(-c2nc([C@@H](C)Sc3nc(N)cc(N)n3)c(C)s2)cc1OCCN1CCOCC1` [DI-87, (R)-2-((1-(2-(4-methoxy-3-(2-morpholinoethoxy)phenyl)-5-methylthiazol-4-yl)ethyl)thio)pyrimidine-4,6-diamine], the Tumor growth inhibition result in the data set on CEM tumor xenografts (DI-87 25 mg/kg BID oral with thymidine 2 g/kg i.p. BID, 25 mg/kg) is on record as “Near complete growth inhibition; also recorded: maximal tumor growth inhibition”. Further, the “Emax, Growth Inhibition PK-PD Model” value in the data set with CEM tumor xenografts (Emax indirect response model, DI-87 with i.p. thymidine) is listed as 1.06. Also, the concentration for a half-maximal effect (EC50) in the data set with CEM tumor xenografts (Mus musculus, ip, read-out: EC50, Growth Inhibition PK-PD Model) stood at 3.63 µg/mL (≈ 7.22 µM). Also, the “Tumor growth, single agent” value in the data set on CEM tumor xenografts (data not shown) is “tumor growth curves similar to the control; also recorded: essentially no ability to inhibit growth”. In addition, the “Tolerability as a single agent” value in the data set with CEM tumor xenografts (single agent, higher doses, data not shown) was “well tolerated at higher doses”. At dCK, this molecule gave an EC50 of 617 nM. Besides, at dCK (setting [3]), the “Gamma (Hill coefficient), DCK inhibition PK-PD model” value is 58.6; the “Kin, DCK inhibition PK-PD model” value came to 0.76; the “Kout, DCK inhibition PK-PD model” value amounted to 0.12. Further, the “Emax, DCK inhibition PK-PD model” value at dCK (sigmoid Emax indirect response model, linked to tumor concentrations) was found to be 1.20. Moreover, the “dCK inhibition (PET)” value at dCK (single oral dose 5 mg/kg) is “minimal dCK inhibition with rapid recovery”. Besides, at dCK (single oral dose 10 mg/kg), the “dCK inhibition (PET)” value is “full inhibition with recovery initiating at the 12 hr time point”. Besides, on dCK (single oral dose 25 mg/kg), the “Earliest time of full dCK inhibition (PET)” value worked out at 3 h and the “Time to full recovery of dCK enzyme activity (PET)” value is at most 36 h. Further, the “Half-life (plasma)” value in data set [1] (0.693/(CL/V)) worked out at 4.2 h. The half-life in data set [1] (female, NSG, mouse, plasma, oral, Half-life (plasma), 0.693/(CL/V)) is 4 h. Besides, the “KA (absorption constant)” value in data set [1] (fixed to the estimate from the plasma PK model) is 0.66 (FIXED) hr. Further, the “Time of peak tumor concentration” value in data set [1] (oral 10, 25, 50 mg/kg, CEM tumor) lay in the range of 3 to 9 h. Also, in data set [1] (setting [4]), the CL was found to be 7.67 mL/min/kg and the “V (plasma volume of distribution)” value is 2.78 L/kg. Besides, in data set [1] (setting [5]), the “Q (intercompartmental clearance plasma-tumor)” value amounted to 0.075 mL/min/kg and the Scalar is 3.69. Further, the “Protein binding (IC50 in presence of BSA)” value in data set [2] is listed as “low protein binding; also recorded: retained its potency in the presence of albumin”. The “Protein binding (IC50 in presence of BSA)” value in data set [2] (listed as (R)-DI-87) is “comparatively lower than its predecessor”. The “Prevention of gemcitabine cytotoxicity” value with CEM cells was “fully prevented cytotoxicity following gemcitabine treatment”.
